# Assays:
# [1] = Inhibition of heparin-induced alexa red-labelled tau K18PL mutant aggregation after 6 hrs by thioflavin-T fluorescence assay; set-up: species or system Homo sapiens
# How it was run: (§1)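 Heparin-induced fibrillization of tau K18 fragment (residues 244–369) carrying P301L, with tau at 20 μM in sodium acetate buffer. Fibril formation was read by thioflavin-T fluorescence. IC50 came from sigmoidal fitting of concentration-response data, each concentration in triplicate. Values are from a single fit, or the mean of 2 or more analyses where marked.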
# [2] = organism: Homo sapiens; experiment: Inhibition of heparin-induced alexa red-labelled tau K18PL mutant aggregation after 6 hrs by thioflavin-T fluorescence assay relative to control; how it was run: as §1
# [3] = organism: Homo sapiens; experiment: Inhibition of heparin-induced tau K18PL mutant aggregation assessed as soluble tau fragment level at 50 uM after 5 days by SDS-PAGE analysis
# How it was run: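 Secondary centrifugation assay. Heparin-induced K18 P301L tau fibrillization mixtures with compound at 50 μM were centrifuged. Soluble and insoluble fractions were analysed by SDS-PAGE to give the percentage of tau remaining soluble.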
# [4] = Drug uptake in B6C3F1 mouse brain at 5 mg/kg, ip after 1 hr; format: ADME, organism-based; set-up: dose 5 mg/kg, route intraperitoneal; conditions: B6C3F1, mouse, brain, read-out: Drug uptake
# How it was run: (§2)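 Single i.p. dose of 5 mg/kg, sacrifice 1 h later. Perfused brain hemispheres were homogenized in 10 mM ammonium acetate pH 5.7 (50% w/v). EDTA plasma was taken. Brain homogenate or plasma was extracted with acetonitrile and analysed by LC-MS/MS (MRM) against matrix standard curves. Brain-to-plasma ratio was taken from total levels.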
# [5] = Drug uptake in B6C3F1 mouse plasma at 5 mg/kg, ip after 1 hr; format: ADME, organism-based; set-up: dose 5 mg/kg, route intraperitoneal; conditions: B6C3F1, mouse, plasma; how it was run: as §2
# [6] = system: Brain; experiment: Fraction unbound in mouse brain homogenate at 1 uM after 5 hrs by equilibrium dialysis; format: ADME, tissue-based
# How it was run: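 Rapid equilibrium dialysis. Compound at 1 μM in mouse plasma or brain homogenate, each diluted threefold with 100 mM sodium phosphate pH 7.4. Triplicate samples dialysed against the same buffer for 5 h at 37 °C with shaking. Both sides were matrix-matched, extracted with acetonitrile and run by LC-MS/MS. fu is buffer response over sample response; brain fu was corrected for tissue dilution.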
# [7] = Oral bioavailability in B6C3F1 mouse at 10 mg/kg at 1 hr; format: ADME, organism-based; conditions: in vivo
# [8] = AUC (0.5 to 16 hrs) in B6C3F1 mouse brain at 5 mg/kg, ip; format: ADME, organism-based; set-up: time 0.5-16 hr, dose 5 mg/kg, route intraperitoneal
# How it was run: (§3)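 Mice given 5 mg/kg i.p. (n = 3 per time point) and sacrificed at times from 0.5 to 16 h after dosing. Perfused brain hemispheres were homogenized in 10 mM ammonium acetate pH 5.7 (50% w/v). Plasma came from EDTA blood. Samples were extracted with acetonitrile and quantified by LC-MS/MS (MRM, positive ESI) against matrix standard curves by linear regression.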
# [9] = AUC (0.5 to 16 hrs) in B6C3F1 mouse plasma at 5 mg/kg, ip; format: ADME, organism-based; set-up: time 0.5-16 hr, dose 5 mg/kg, route intraperitoneal; how it was run: as §3
# [10] = Ratio of drug level in brain to plasma in B6C3F1 mouse at 5 mg/kg, ip after 16 hrs; format: ADME, organism-based; set-up: dose 5 mg/kg, route intraperitoneal; conditions: read-out: BPR; how it was run: as §3
# [11] = Ratio of unbound fraction in brain to plasma in B6C3F1 mouse at 5 mg/kg, ip after 16 hrs; format: ADME, organism-based; set-up: dose 5 mg/kg, route intraperitoneal; conditions: in vivo; how it was run: as §3
# [12] = system: Brain; experiment: Clearance in B6C3F1 mouse brain at 5 mg/kg, ip after 16 hrs; format: ADME, organism-based; set-up: dose 5 mg/kg, route intraperitoneal; conditions: in vivo; how it was run: as §3
# [13] = Clearance in B6C3F1 mouse plasma at 5 mg/kg, ip after 16 hrs; format: ADME, organism-based; set-up: dose 5 mg/kg, route intraperitoneal; how it was run: as §3
# [14] = Half life in B6C3F1 mouse plasma at 5 mg/kg, ip after 16 hrs; format: ADME, organism-based; set-up: dose 5 mg/kg, route intraperitoneal; how it was run: as §3
# [15] = system: Plasma; experiment: Volume of distribution in B6C3F1 mouse plasma at 5 mg/kg, ip after 16 hrs; format: ADME, organism-based; set-up: dose 5 mg/kg, route intraperitoneal; conditions: in vivo; how it was run: as §3
# [16] = Plasma concentration in B6C3F1 mouse at 10 mg/kg, po at 1 hr; format: ADME, organism-based; set-up: dose 10 mg/kg, route oral
# [17] = Plasma concentration in B6C3F1 mouse at 5 mg/kg, ip at 1 hr; format: ADME, organism-based; set-up: dose 5 mg/kg, route intraperitoneal; how it was run: as §2
# [18] = system: Mus musculus; experiment: Toxicity in B6C3F1 mouse assessed as adverse effects up to 100 mg/kg, po; format: organism-based; set-up: dose 100 mg/kg, route oral; conditions: in vivo
# [19] = system: Mus musculus; experiment: Toxicity in B6C3F1 mouse assessed as mild and transient lethargy at 100 mg/kg, po; format: organism-based; set-up: dose 100 mg/kg, route oral; conditions: in vivo
# [20] = system: Mus musculus; experiment: Toxicity in B6C3F1 mouse assessed as adverse event at 50 mg/kg, po administered in water qd for 1 month; format: organism-based; set-up: dose 50 mg/kg, route oral; conditions: in vivo
# How it was run: (§4)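 Female B6C3F1 mice, 2 months old (n = 5 per group), dosed for 1 month via drinking water containing 3% PEG400 and 0.5% methylcellulose. Dose equivalent 50 mg/kg/day, assuming about 5 ml water per mouse per day. Vehicle controls were included and water intake was monitored. At the end, body weight was taken, then perfusion, organ weights (heart, liver, kidney, spleen, brain) and complete blood counts.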
# [21] = system: Mus musculus; experiment: Toxicity in B6C3F1 mouse assessed as adverse effects at 50 mg/kg, po administered qd for 1 month; format: organism-based; set-up: dose 50 mg/kg, route oral; conditions: in vivo; how it was run: as §4
# [22] = system: Mus musculus; experiment: Toxicity in B6C3F1 mouse assessed as body weight loss at 50 mg/kg, po administered in water qd for 1 month relative to control; format: organism-based; set-up: dose 50 mg/kg, route oral; conditions: in vivo; how it was run: as §4
# [23] = system: Mus musculus; experiment: Toxicity in B6C3F1 mouse assessed as change in heart weight at 50 mg/kg, po administered in water qd for 1 month; format: organism-based; set-up: dose 50 mg/kg, route oral; conditions: in vivo; how it was run: as §4
# [24] = system: Mus musculus; experiment: Toxicity in B6C3F1 mouse assessed as change in liver weight at 50 mg/kg, po administered in water qd for 1 month; format: organism-based; set-up: dose 50 mg/kg, route oral; conditions: in vivo; how it was run: as §4
# [25] = system: Mus musculus; experiment: Toxicity in B6C3F1 mouse assessed as change in kidney weight at 50 mg/kg, po administered in water qd for 1 month; format: organism-based; set-up: dose 50 mg/kg, route oral; conditions: in vivo; how it was run: as §4
# [26] = system: Mus musculus; experiment: Toxicity in B6C3F1 mouse assessed as change in spleen weight at 50 mg/kg, po administered in water qd for 1 month; format: organism-based; set-up: dose 50 mg/kg, route oral; conditions: in vivo; how it was run: as §4
# [27] = system: Mus musculus; experiment: Toxicity in B6C3F1 mouse assessed as change in brain weight at 50 mg/kg, po administered in water qd for 1 month; format: organism-based; set-up: dose 50 mg/kg, route oral; conditions: in vivo; how it was run: as §4
# [28] = system: Mus musculus; experiment: Toxicity in B6C3F1 mouse assessed as change in RBC count at 50 mg/kg, po administered in water qd for 1 month; format: organism-based; set-up: dose 50 mg/kg, route oral; conditions: in vivo; how it was run: as §4
# [29] = system: Mus musculus; experiment: Toxicity in B6C3F1 mouse assessed as change in WBC count at 50 mg/kg, po administered in water qd for 1 month; format: organism-based; set-up: dose 50 mg/kg, route oral; conditions: in vivo; how it was run: as §4
# [30] = system: Mus musculus; experiment: Toxicity in B6C3F1 mouse assessed as change in lymphocyte count at 50 mg/kg, po administered in water qd for 1 month; format: organism-based; set-up: dose 50 mg/kg, route oral; conditions: in vivo; how it was run: as §4
# [31] = system: Mus musculus; experiment: Toxicity in B6C3F1 mouse assessed as change in neutrophil count at 50 mg/kg, po administered in water qd for 1 month; format: organism-based; set-up: dose 50 mg/kg, route oral; conditions: in vivo; how it was run: as §4
# [32] = Drug uptake in B6C3F1 mouse brain at 50 mg/kg, po administered qd in drinking water for 3 days; format: ADME, organism-based; set-up: dose 50 mg/kg, route oral; conditions: read-out: Drug uptake
# How it was run: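 Brain levels were measured after 3 days. Perfused brain hemispheres were homogenized in 10 mM ammonium acetate, pH 5.7 (50% w/v), extracted with acetonitrile, and analysed by LC-MS/MS (MRM) against brain-homogenate standard curves. Free level was calculated from the equilibrium-dialysis brain unbound fraction.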
# [33] = system: Brain; experiment: Free AUC (0.5 to 16 hrs) in B6C3F1 mouse brain at 5 mg/kg, ip; format: ADME, organism-based; set-up: dose 5 mg/kg, route intraperitoneal; conditions: in vivo; how it was run: as §3
# [34] = system: Plasma; experiment: Free AUC (0.5 to 16 hrs) in B6C3F1 mouse plasma at 5 mg/kg, ip; format: ADME, organism-based; set-up: dose 5 mg/kg, route intraperitoneal; conditions: in vivo; how it was run: as §3
# [35] = system: Mus musculus; experiment: Ratio of drug level in brain to plasma in B6C3F1 mouse at 5 mg/kg, ip after 1 hr
compound,measurement,setting,value
Nc1scc2c(C(=O)NC3CC3)nn(-c3ccc(F)cc3)c(=O)c12,IC50,[1],2500 nM
same,Imax,[2],88%
same,inhibition,[3],78%
same,concentration at 1 h,[4],670 ng/g
same,concentration at 1 h,[5],610 ng/mL
same,Fu,[6],4.3%
same,bioavailability,[7],60%
same,AUC(0-t),[8],4510 ng·h/mL
same,AUC(0-t),[9],2350 ng·h/mL
same,Kp at 16 h,[10],1.9
same,BPR,[11],1.2
same,CL,[12],50 mL/h
same,CL/F,[13],1.31 mL/min
same,half-life,[14],2.2 h
same,Vd,[15],246 mL
same,concentration at 1 h,[16],832 ng/mL
same,concentration at 1 h,[17],610 ng/mL
same,Activity,[18],Non-toxic
same,Activity,[19],Toxic
same,Activity,[20],Non-toxic
same,Activity,[21],Non-toxic
same,Activity,[22],Non-toxic
same,Activity,[23],Non-toxic
same,Activity,[24],Non-toxic
same,Activity,[25],Non-toxic
same,Activity,[26],Non-toxic
same,Activity,[27],Non-toxic
same,Activity,[28],Non-toxic
same,Activity,[29],Non-toxic
same,Activity,[30],Non-toxic
same,Activity,[31],Non-toxic
same,concentration at 72 h,[32],139 nM
same,fAUC,[33],195 ng·h/mL
same,fAUC,[34],162 ng·h/mL
same,BPR,[35],1.09
